Our source for the Activity and inhibition values is ChEMBL document CHEMBL5576156, “New pyrazole-pyridazine hybrids as selective COX-2 inhibitors: design, synthesis, molecular docking, in silico studies and investigation of their anti-inflammatory potential by evaluation of TNF-α, IL-6, PGE-2 and NO in LPS-induced RAW264.7 macrophages” (RSC Med Chem, 2024).

For test [1], the system named is Rattus norvegicus. Nature of the test: Antiinflammatory activity against carrageenin-induced rat paw edema at 10 mg/kg, po pretreated with carrageenin for 1 hr followed by compound addition and measured after 3 hrs. In kind it is functional. (Carrageenan injected into the paw causes an acute inflammation.)
In test [2] the test system is RAW264.7. In words: Antiinflammatory activity against LPS induced mouse RAW264.7 cells assessed as decrease in PGE2 production at 50 uM after 24 hrs by ELISA. In kind it is functional. Further details: scale not given: the % may be the effect or the level left. The method in brief:
(§1)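 RAW264.7 cells seeded at 5 × 10^3 per well and held 24 h at 37 °C, 5% CO2. Test compound given at 50 μM together with LPS 1 μg mL−1. Untreated cells were the blank, and LPS + DMSO (0.1% v/v final) was the negative control. IL-6, PGE-2 and TNF-α in the medium were measured by ELISA kits 24 h after treatment.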
(An ELISA detects its analyte on a solid surface through an enzyme-linked reagent.)

For test [3], the system named is RAW264.7. In words: Antiinflammatory activity against LPS induced mouse RAW264.7 cells assessed as decrease in IL6 production at 50 uM after 24 hrs by ELISA. The arrangement: scale not given: the % may be the effect or the level left. In kind it is functional. The method in brief: as §1
For test [4], the system named is RAW264.7. In words: Antiinflammatory activity in LPS-induced mouse RAW264.7 cells assessed as inhibition of NO production at 20 uM pretreated for 2 hrs followed by LPS stimulation and measured after 24 hrs by Griess reagent based assay. The test is classed as functional. Further details: scale not given: the % may be the effect or the level left. Particulars: time 26 hrs. In outline: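 RAW264.7 cells pretreated with compound for 2 h, then stimulated with LPS 1 μg mL−1 for 24 h. Culture medium was mixed 1:1 with Griess reagent and held 10 min at room temperature. Absorbance at 540 nm was read as the NO indicator.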
Background: Griess reagent forms a coloured azo dye with nitrite.

The subject of test [5] is RAW264.7. In words: Antiinflammatory activity against LPS induced mouse RAW264.7 cells assessed as decrease in TNFalpha production at 50 uM after 24 hrs by ELISA. The test is classed as functional. Further details: scale not given: the % may be the effect or the level left. The method in brief:
as §1

The target in test [6] is T1, Prostaglandin G/H synthase 2 (Homo sapiens) (UniProt P35354).
T1 sequence (whole entry): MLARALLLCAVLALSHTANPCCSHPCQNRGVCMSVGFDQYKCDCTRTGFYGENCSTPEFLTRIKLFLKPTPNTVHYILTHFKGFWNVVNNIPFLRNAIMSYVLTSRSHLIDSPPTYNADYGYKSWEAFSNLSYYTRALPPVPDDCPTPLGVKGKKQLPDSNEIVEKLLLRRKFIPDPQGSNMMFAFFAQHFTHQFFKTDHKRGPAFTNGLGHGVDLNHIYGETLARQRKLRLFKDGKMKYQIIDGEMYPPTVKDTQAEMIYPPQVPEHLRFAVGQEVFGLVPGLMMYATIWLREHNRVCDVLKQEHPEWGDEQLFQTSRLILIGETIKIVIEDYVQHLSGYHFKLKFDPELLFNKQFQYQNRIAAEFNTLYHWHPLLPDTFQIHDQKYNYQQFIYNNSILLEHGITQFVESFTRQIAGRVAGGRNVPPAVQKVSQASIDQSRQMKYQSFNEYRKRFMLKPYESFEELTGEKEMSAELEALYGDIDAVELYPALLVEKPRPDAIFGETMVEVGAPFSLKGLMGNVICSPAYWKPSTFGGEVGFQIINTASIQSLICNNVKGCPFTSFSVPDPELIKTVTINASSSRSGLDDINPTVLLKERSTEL
Nature of the test: Inhibition of COX-2 in human whole blood at 8 uM incubated for 24 hrs by immunoassay relative to control. The test is classed as tissue-based.

As to `Cc1cc(C)n(-c2ccc(=O)n(CC(=O)NCc3ccccc3)n2)n1`, in test [1], the Activity turned out to be 84%.

With `COc1cc(/C=N/C2=NN=C(N)C2c2ccc(Cl)nn2)cc(OC)c1OC` (stereo unspecified), the Activity stood at 64% in test [2], 78% in test [3], 70% in test [4] and 70% in test [5].

As to `Cc1ccc(-c2cc(C(F)(F)F)nn2C2=NNC(Cl)C=C2)cc1` (stereo unspecified), the inhibition (commonly the share of the control response that was lost under treatment) in test [6] worked out at 78%.

Regarding `Cc1ccc(-c2cc(C(F)(F)F)nn2-c2ccc(S(N)(=O)=O)cc2)cc1` [CELECOXIB], the Activity came out at 69% in test [2], 83% in test [3] and 75% in test [5].

Take `NC1=NN=C(/N=C/c2ccc(Br)cc2)C1c1ccc(Cl)nn1` (stereo unspecified): the Activity is on record as 60% in test [2], 65% in test [3], 53% in test [4] and 65% in test [5].

`COc1cc(/C=N/C2=NNC(=O)C2c2ccc(Cl)nn2)cc(OC)c1OC` (stereo unspecified): the Activity in test [2] stood at 44%; in test [3], 62%; in test [5] it was 48%.
